Reference: PMC6619501 (Nature microbiology, 2018)

Assays:
IκBα phosphorylation = experiment: Immunoblot analysis of p-IκBα in A.f-infected BMDMs; format: cell-based, mouse; conditions: unprimed WT BMDMs incubated with NF-κB inhibitor during fungal infection
In short: (§1)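 Bone-marrow-derived macrophages from C57BL/6-background mice, 3×10^6 cells in DMEM with 10% FBS and 1% penicillin–streptomycin, left unprimed and given the NF-κB inhibitor class test compound. They were then infected with A. fumigatus A1160 conidia (malt-agar slants, 1 week) at MOI 20. Cells were lysed in 1× RIPA, and 15 μg protein was separated by SDS-PAGE, transferred to PVDF and probed for p-IκBα, total IκBα and IRF1 with HRP detection. Representative of ≥3 independent experiments.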

IRF1 = experiment: Immunoblot analysis of IRF1 in A.f-infected BMDMs; format: cell-based, mouse; conditions: unprimed WT BMDMs incubated with NF-κB inhibitor during fungal infection
In short: as §1

Compound: Cc1ccc(S(=O)(=O)/C=C/C#N)cc1 [Bay 11-7082]
- phosphorylation of IκBα (IκBα phosphorylation): reduced
- IRF1 induction (IRF1): reduced
